Laboratory results from ChEMBL document CHEMBL4387704, “Design, synthesis and biological evaluation of novel isoindolinone derivatives as potent histone deacetylase inhibitors” (Eur J Med Chem, 2019).
The source made the active and inactive calls. The rule behind the calls is not given here.

How the values were obtained:
[1] = test system: K562; test: Growth inhibition of human K562 cells assessed as cell growth inhibition at 10 uM incubated for 48 hrs by sulforhodamine B assay; assay type: functional; details: K562, 48 h, read-out: GI
[2] = Metabolic stability in dog liver microsomes assessed as half life at 1 uM preincubated for 10 mins followed by NADPH addition measured upto 60 mins by LC-MS/MS analysis; assay type: ADME, Canis lupus familiaris, Microsome
Method in brief: (§1)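 Liver microsomes from male SD rat, dog or human at 0.5 mg/mL in 100 mM potassium phosphate pH 7.4 with 1 μM compound. Prewarmed 37 °C 10 min, started with 1 mM NADPH. Stopped at 0, 5, 10, 20, 40, 60 min with cold methanol containing glibenclamide internal standard; supernatant by LC–MS/MS; T1/2 and CLint derived.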

[3] = test system: UACC-62; test: Growth inhibition of human UACC62 cells assessed as cell growth inhibition at 10 uM incubated for 48 hrs by sulforhodamine B assay; assay type: functional; details: UACC-62, 48 h, read-out: GI
[4] = Metabolic stability in rat liver microsomes assessed as half life at 1 uM preincubated for 10 mins followed by NADPH addition measured upto 60 mins by LC-MS/MS analysis; assay type: ADME, Microsome; method in brief: as §1
[5] = test system: HCT-15; test: Growth inhibition of human HCT15 cells assessed as cell growth inhibition at 10 uM incubated for 48 hrs by sulforhodamine B assay; assay type: functional; details: HCT-15, 48 h, read-out: GI
[6] = molecular target: Class 1 histone deacetylase (Homo sapiens) (UniProt Q13547+O15379+Q92769+Q9BY41); test: Inhibition of class I HDAC in human MCF7 cells assessed as increase in cellular histone H3 acetylation levels incubated for 24 hrs by Western blot; assay type: cell-based
Method in brief: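 MCF-7 cells (1×10^6) seeded overnight, treated 24 h at 0.25, 2.5 or 25 μM. Lysed with protease inhibitor (EDTA-free); 30 µg total protein run on SDS-PAGE, blotted to nitrocellulose, probed for acetyl-H3, ECL detection.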

[7] = test system: Malme-3M; test: Growth inhibition of human MALME-3M cells assessed as cell growth inhibition at 10 uM incubated for 48 hrs by sulforhodamine B assay; assay type: functional; details: read-out: GI
[8] = molecular target: Histone deacetylase 3 (Homo sapiens, UniProt O15379); test: Inhibition of HDAC3 (unknown origin) using Fluor de Lys substrate by fluorescence assay relative to control
Method in brief: (§2)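 Recombinant HDAC isoform assays run by a contract lab. Compounds in DMSO, 10-dose IC50 mode, 3-fold serial dilution from 50 μM. Duplicate runs; IC50 from curve fitting.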

[9] = test system: EKVX; test: Growth inhibition of human EKVX cells assessed as cell growth inhibition at 10 uM incubated for 48 hrs by sulforhodamine B assay; assay type: functional; details: read-out: GI
[10] = Clearance in Sprague-Dawley rat at 1 mg/kg, iv by LC-MS/MS analysis; assay type: ADME, organism-based; details: in vivo
Method in brief: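 Male SD rats, 199-214 g, three per route. Single iv dose of 1 mg/kg or oral dose of 10 mg/kg. About 200 μL blood drawn from the jugular vein into heparinized tubes at set times, then spun to plasma. 30 μL plasma precipitated with CH3CN containing verapamil and glibenclamide as internal standards. Plasma drug level measured by LC-MS/MS.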

[11] = test system: RXF 393; test: Growth inhibition of human RXF393 cells assessed as cell growth inhibition at 10 uM incubated for 48 hrs by sulforhodamine B assay; assay type: functional; details: RXF 393, 48 h, read-out: GI
[12] = molecular target: Polyamine deacetylase HDAC10 (Homo sapiens, UniProt Q969S8); test: Inhibition of HDAC10 (unknown origin) using Fluor de Lys substrate by fluorescence assay relative to control; method in brief: as §2
[13] = test system: CCRF-CEM; test: Growth inhibition of human CCRF-CEM cells assessed as cell growth inhibition at 10 uM incubated for 48 hrs by sulforhodamine B assay; assay type: functional; details: read-out: GI
[14] = test system: SNB-19; test: Growth inhibition of human SNB19 cells assessed as cell growth inhibition at 10 uM incubated for 48 hrs by sulforhodamine B assay; assay type: functional; details: SNB-19, 48 h, read-out: GI
[15] = test system: T47D; test: Growth inhibition of human T47D cells assessed as cell growth inhibition at 10 uM incubated for 48 hrs by sulforhodamine B assay; assay type: functional; details: read-out: GI
[16] = test system: HOP-62; test: Growth inhibition of human HOP62 cells assessed as cell growth inhibition at 10 uM incubated for 48 hrs by sulforhodamine B assay; assay type: functional; details: HOP-62, 48 h, read-out: GI
[17] = Metabolic stability in human liver microsomes assessed as half life at 1 uM preincubated for 10 mins followed by NADPH addition measured upto 60 mins by LC-MS/MS analysis; assay type: ADME, Microsome; method in brief: as §1
[18] = molecular target: Histone deacetylase 9 (Homo sapiens) (UniProt Q9UKV0); test: Inhibition of HDAC9 (unknown origin) using Fluor de Lys substrate by fluorescence assay relative to control; method in brief: as §2
[19] = test system: SK-MEL-28; test: Growth inhibition of human SK-MEL-28 cells assessed as cell growth inhibition at 10 uM incubated for 48 hrs by sulforhodamine B assay; assay type: functional; details: SK-MEL-28, 48 h, read-out: GI
[20] = Oral bioavailability in Sprague-Dawley rat at 10 mg/kg by LC-MS/MS analysis; assay type: ADME, organism-based; details: in vivo
Method in brief: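 Male SD rats (199-214 g), three per route, single dose 1 mg/kg iv or 10 mg/kg po. Jugular blood (~200 μL) into heparinized tubes at set times; plasma by centrifugation, protein precipitation with acetonitrile containing verapamil and glibenclamide; drug measured by LC-MS/MS.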

[21] = AUC (0 to t) in Sprague-Dawley rat at 1 mg/kg, iv by LC-MS/MS analysis; assay type: ADME, organism-based; details: in vivo
[22] = test system: UACC-257; test: Growth inhibition of human UACC257 cells assessed as cell growth inhibition at 10 uM incubated for 48 hrs by sulforhodamine B assay; assay type: functional; details: UACC-257, 48 h, read-out: GI
[23] = test system: SK-MEL-2; test: Growth inhibition of human SK-MEL-2 cells assessed as cell growth inhibition at 10 uM incubated for 48 hrs by sulforhodamine B assay; assay type: functional; details: SK-MEL-2, 48 h, read-out: GI
[24] = organism: Homo sapiens; test: Selectivity index, ratio of IC50 of HDCA11 (unknown origin) to IC50 of HDCA1 (unknown origin)
[25] = test system: IGROV-1; test: Growth inhibition of human IGROV1 cells assessed as cell growth inhibition at 10 uM incubated for 48 hrs by sulforhodamine B assay; assay type: functional; details: IGROV-1, 48 h, read-out: GI
[26] = test system: HCT-116; test: Antiproliferative activity against human HCT116 assessed as reduction in cell viability measured after 72 hrs using alamar blue based fluorescence method; assay type: functional; details: HCT-116, 72 h
Method in brief: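 HCT116 and MCF-7 grown in McCoy's 5A with 10% FBS and penicillin/streptomycin at 37 °C, 5% CO2. Cells plated in 96-well format and exposed to drug for 72 h. Alamar blue (1 mM solution) added, incubated 5–6 h, fluorescence read at 530/590 nm.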

[27] = test system: SF-268; test: Growth inhibition of human SF268 cells assessed as cell growth inhibition at 10 uM incubated for 48 hrs by sulforhodamine B assay; assay type: functional; details: SF-268, 48 h, read-out: GI
[28] = test system: OVCAR-3; test: Growth inhibition of human OVCAR3 cells assessed as cell growth inhibition at 10 uM incubated for 48 hrs by sulforhodamine B assay; assay type: functional; details: OVCAR-3, 48 h, read-out: GI

Chain of Histone deacetylase 3 (O15379 whole entry, canonical isoform): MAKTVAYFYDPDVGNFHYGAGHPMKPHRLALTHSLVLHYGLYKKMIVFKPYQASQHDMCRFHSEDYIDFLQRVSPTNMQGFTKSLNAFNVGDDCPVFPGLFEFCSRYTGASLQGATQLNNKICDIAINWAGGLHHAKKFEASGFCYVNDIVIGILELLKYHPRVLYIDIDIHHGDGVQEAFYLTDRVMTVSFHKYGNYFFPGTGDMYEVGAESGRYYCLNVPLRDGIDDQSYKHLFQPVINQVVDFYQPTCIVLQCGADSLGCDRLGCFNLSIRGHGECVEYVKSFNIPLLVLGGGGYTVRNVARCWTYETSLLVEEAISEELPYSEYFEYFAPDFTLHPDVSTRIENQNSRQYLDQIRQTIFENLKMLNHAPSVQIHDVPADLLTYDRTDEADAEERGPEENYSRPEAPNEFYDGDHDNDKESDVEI
Chain of Class 1 histone deacetylase (Homo sapiens) (O15379 whole entry, looked up): as the sequence (O15379 whole entry, canonical isoform) above
Chain of Class 1 histone deacetylase (Homo sapiens) (Q13547 whole entry, looked up): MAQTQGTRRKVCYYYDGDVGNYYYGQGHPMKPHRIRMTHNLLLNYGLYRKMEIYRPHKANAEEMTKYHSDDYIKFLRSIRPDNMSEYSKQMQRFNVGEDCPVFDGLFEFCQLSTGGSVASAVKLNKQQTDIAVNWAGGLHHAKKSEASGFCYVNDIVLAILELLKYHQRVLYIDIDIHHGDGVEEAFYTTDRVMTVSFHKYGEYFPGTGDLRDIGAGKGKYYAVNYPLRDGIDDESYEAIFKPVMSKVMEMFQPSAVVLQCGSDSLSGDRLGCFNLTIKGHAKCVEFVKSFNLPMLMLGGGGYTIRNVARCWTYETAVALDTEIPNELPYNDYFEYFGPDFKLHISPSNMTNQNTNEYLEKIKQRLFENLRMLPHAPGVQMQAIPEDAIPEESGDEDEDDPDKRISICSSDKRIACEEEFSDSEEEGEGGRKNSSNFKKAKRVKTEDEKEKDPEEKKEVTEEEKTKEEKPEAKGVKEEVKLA
Chain of Class 1 histone deacetylase (Homo sapiens) (Q92769 whole entry, looked up): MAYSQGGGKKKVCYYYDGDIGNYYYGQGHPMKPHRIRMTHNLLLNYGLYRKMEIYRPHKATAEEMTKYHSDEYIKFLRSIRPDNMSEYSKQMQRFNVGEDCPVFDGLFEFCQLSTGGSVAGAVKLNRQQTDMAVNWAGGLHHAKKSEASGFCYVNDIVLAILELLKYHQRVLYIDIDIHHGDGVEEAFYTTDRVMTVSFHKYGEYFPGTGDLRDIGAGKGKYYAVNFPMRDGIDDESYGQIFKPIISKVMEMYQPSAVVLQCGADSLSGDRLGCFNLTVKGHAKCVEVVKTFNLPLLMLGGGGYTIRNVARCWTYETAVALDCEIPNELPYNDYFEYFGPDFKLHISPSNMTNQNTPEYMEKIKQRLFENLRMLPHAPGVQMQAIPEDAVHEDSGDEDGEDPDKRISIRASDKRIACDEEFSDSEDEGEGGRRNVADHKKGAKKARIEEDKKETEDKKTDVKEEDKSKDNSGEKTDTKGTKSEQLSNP
Chain of Class 1 histone deacetylase (Homo sapiens) (Q9BY41 whole entry, looked up): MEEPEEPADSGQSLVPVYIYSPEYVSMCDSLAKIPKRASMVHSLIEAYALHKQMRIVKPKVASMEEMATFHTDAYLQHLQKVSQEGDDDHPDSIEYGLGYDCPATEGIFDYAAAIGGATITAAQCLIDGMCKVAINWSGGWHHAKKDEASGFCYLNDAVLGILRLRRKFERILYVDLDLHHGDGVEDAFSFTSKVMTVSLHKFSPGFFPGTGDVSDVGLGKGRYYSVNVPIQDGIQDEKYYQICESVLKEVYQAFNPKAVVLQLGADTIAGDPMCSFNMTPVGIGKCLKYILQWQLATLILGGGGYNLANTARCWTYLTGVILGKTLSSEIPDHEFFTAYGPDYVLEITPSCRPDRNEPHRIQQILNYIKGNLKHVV
Chain of Polyamine deacetylase HDAC10 (Q969S8 whole entry): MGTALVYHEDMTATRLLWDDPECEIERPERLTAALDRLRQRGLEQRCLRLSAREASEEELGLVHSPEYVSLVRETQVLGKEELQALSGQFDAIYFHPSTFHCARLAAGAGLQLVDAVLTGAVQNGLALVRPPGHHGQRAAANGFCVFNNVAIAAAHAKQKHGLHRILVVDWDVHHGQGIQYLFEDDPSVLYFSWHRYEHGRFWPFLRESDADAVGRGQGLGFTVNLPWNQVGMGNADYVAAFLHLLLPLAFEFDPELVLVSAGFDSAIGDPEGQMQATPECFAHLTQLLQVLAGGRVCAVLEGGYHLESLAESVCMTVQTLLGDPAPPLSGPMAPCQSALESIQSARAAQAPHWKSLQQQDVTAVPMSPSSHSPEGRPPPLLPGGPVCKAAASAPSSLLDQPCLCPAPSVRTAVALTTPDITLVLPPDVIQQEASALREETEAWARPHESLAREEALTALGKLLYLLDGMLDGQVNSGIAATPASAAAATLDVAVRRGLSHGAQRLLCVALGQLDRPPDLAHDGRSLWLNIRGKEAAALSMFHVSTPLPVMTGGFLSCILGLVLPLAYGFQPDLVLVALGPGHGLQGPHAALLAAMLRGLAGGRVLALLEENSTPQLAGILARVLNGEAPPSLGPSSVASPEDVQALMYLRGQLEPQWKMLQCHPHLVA
Chain of Histone deacetylase 9 (Homo sapiens) (Q9UKV0 whole entry): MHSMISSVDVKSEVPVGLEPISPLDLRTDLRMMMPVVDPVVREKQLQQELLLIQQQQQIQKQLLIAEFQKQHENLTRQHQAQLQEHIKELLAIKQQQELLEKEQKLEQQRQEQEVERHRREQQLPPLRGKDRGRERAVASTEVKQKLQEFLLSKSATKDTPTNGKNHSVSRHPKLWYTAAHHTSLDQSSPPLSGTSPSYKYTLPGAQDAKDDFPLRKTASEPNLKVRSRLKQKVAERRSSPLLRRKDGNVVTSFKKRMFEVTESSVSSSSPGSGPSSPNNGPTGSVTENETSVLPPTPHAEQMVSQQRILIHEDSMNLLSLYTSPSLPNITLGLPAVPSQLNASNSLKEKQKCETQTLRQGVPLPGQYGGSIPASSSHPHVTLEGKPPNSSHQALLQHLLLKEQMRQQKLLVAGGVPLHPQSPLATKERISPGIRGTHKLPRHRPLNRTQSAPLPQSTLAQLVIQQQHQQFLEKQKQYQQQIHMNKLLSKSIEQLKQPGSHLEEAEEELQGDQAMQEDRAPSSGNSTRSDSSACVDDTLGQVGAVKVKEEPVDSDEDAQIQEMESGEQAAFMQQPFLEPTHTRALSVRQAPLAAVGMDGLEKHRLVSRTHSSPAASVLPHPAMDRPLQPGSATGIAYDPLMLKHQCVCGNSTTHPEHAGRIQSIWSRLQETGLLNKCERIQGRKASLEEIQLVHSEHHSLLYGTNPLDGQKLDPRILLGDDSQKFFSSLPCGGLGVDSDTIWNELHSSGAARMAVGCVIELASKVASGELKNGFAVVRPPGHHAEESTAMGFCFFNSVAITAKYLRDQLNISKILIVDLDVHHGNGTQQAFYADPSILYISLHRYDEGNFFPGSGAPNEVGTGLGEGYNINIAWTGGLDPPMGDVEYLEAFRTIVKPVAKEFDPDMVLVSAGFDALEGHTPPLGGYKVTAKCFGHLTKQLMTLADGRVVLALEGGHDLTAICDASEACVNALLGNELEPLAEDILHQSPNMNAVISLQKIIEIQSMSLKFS

## Nc1cc(F)ccc1NC(=O)c1ccc(CNC(=O)/C=C2\NC(=O)c3ccccc32)cc1
[1]
  inhibition of growth at 10 µM: 61.6%
[2]
  half-life at 1 µM: 3.35 h
[3]
  inhibition of growth at 10 µM: 57.8%
[4]
  half-life at 1 µM: 2.02 h
[5]
  inhibition of growth at 10 µM: 0.12%
[6]
  inhibition: Dose-dependent effect
[7]
  inhibition of growth at 10 µM: 52.6%
[8]
  IC50: 112 nM
[9]
  inhibition of growth at 10 µM: 11.7%
[10]
  clearance: 21.3 mL/min/kg
[11]
  inhibition of growth at 10 µM: 17.5%
[12]
  IC50: 950 nM
[13]
  inhibition of growth at 10 µM: 84.5%
[14]
  inhibition of growth at 10 µM: 13.6%
[15]
  inhibition of growth at 10 µM: 58.2%
[16]
  inhibition of growth at 10 µM: 29.9%
[17]
  half-life at 1 µM: 4.87 h
[18]
  inhibition: inactive
[19]
  inhibition of growth at 10 µM: 33.8%
[20]
  bioavailability: 16%
[21]
  AUC(0-t): 781 ng·h/mL
[22]
  inhibition of growth at 10 µM: 36.6%
[23]
  inhibition of growth at 10 µM: 52%
[24]
  Ratio IC50: 10
[25]
  inhibition of growth at 10 µM: 22.8%
[26]
  IC50: 432 nM
[27]
  inhibition of growth at 10 µM: 36%
[28]
  inhibition of growth at 10 µM: 42%
